# Exocytosis inh = blocks lytic granule exocytosis; TALL-104 LAMP-1 surface exposure, flow cytometry; cells stimulated with thapsigargin and PMA; inhibition, % at 10 µM; 360,000 compounds, 0.66% hits; AID 651702;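 active means inhibition above about 55%, limit read from the data; inconclusive means no clear call, values can overlap the other calls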
# Myeloid diff MLP = promotes myeloid progenitor differentiation; ER-HoxA9 myeloid progenitors, lysozyme-GFP differentiation, flow cytometry; calls only at 10 µM; 360,000 compounds, 1% hits;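 active means normalized GFP-positive differentiation at or above the plate's own cutoff, the solvent-only control mean plus 3 SD; inconclusive means no clear call, values can overlap the other calls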;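 further: cells exposed to compound for four days before flow analysis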
# CendR NRP1 mod = alters CendR peptide binding to human NRP-1 | inhibition, % at 25 µM | FAM-RPARPAR peptide binding to NRP-1, fluorescence polarization | 360,000 compounds, 0.85% hits;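 active means inhibition or corrected inhibition above about 18%, plus a signal ratio from 0.5 to 1.5, limit read from the data, passing the limit was not always enough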
# Target sequence (O14786 whole entry, looked up): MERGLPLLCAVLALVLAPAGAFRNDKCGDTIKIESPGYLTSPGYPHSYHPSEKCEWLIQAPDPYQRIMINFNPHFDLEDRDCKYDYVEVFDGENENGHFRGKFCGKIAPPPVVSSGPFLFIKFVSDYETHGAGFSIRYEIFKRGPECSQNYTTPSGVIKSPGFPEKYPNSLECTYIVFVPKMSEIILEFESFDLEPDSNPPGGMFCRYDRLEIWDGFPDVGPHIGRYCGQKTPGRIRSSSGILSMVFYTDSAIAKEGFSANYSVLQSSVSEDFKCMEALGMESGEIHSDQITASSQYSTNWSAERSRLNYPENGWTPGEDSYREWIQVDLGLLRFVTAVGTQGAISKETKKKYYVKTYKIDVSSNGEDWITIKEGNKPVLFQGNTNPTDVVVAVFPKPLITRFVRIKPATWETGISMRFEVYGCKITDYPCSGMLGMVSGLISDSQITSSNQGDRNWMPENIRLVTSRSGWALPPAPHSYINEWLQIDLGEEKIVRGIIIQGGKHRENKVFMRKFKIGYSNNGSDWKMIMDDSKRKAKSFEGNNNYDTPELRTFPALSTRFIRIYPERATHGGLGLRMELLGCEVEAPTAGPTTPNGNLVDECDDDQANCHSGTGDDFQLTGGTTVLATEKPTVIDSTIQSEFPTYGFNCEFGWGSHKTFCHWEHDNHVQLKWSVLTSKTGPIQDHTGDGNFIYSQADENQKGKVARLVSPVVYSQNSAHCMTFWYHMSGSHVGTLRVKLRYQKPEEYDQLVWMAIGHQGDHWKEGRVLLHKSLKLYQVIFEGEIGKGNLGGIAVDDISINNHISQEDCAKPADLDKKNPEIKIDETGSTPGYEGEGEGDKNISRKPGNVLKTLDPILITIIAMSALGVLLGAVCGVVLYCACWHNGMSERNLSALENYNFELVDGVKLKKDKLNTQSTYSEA
# ATG4B inh = inhibitors of human ATG4B cysteine protease | Q9Y4P1 | ATG4B cleavage of LC3-PLA2, NBD-HPC fluorescence, 1 h | inhibition, % at 8.33 µM | 340,000 compounds, 0.51% hits; in the data active means inhibition above about 40%
# ABCB6 inh MLPCN = blocks the human ABCB6 transporter; Q9NP58; K562-ABCB6 porphyrin accumulation, flow cytometry, 1 h; hits give low values; fluorescence ratio to DMSO, % at 10 µM; 360,000 compounds, 0.19% hits; AID 602162;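 active means fluorescence ratio to DMSO below 75%, the collection mean minus 3 SD; inconclusive means too few cells collected in the well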;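 further: signal is porphyrin accumulated inside mitochondria; lower ratio means ABCB6 inhibition with less porphyrin fluorescence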
# Arrestin-AP2 inh = human beta-arrestin and AP2 interaction inhibition; 340,000 compounds, 0.31% hits; AID 504490; FITC-arrestin peptide / GST-AP2 beads, flow cytometry; AP2 beta2 appendage carries R879A mutation; inhibition, % at 10 µM;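 active means inhibition above a set limit, near 3 SD of compounds lacking own fluorescence, cut at about 54% in these data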
#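 Test system: GST-tagged AP2 beta2-adaptin appendage (R879A) on 4 µm glutathione beads; also added: fluorescein-tagged arrestin peptide at 50 nM final; timing: 12 min plus 1 h, RT; signal: flow cytometry, FL1 (488/535 nm); read-out: percent drop in bead-associated FITC signal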
# Myeloid diff = compounds promoting myeloid differentiation; shares compounds with Myeloid diff MLP; ER-HoxA9 myeloid progenitors, GFP/Mac1 double-positive flow; calls only; 2,300 compounds, 2% hits; AID 651706;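 active means share of green or green-and-red cells above 9 and 9% in run 1 or 4 and 3% in run 2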
# GFP autofluor = flagged as fluorescent in myeloid differentiation counter-screen | shares compounds with Myeloid diff MLP | ER-HoxA9 myeloid progenitors, no estrogen, GFP autofluorescence flow cytometry; vehicle wells 0%, positive control 100% | fluorescence response, % (concentration not given with the values) | 2,300 compounds, 7.4% hits | AID 651707;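 active means over 5% cells positive for green fluorescent reporter, or over 2% positive for both it and APC stain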
# Calls only; 0 = inactive; ? = inconclusive; - = no result shown; + = active, no number. This is a sample that favours compounds with a hit; in the whole collection about 3.3% have one here.
SMILES,Exocytosis inh,Myeloid diff MLP,CendR NRP1 mod,ATG4B inh,ABCB6 inh MLPCN,Arrestin-AP2 inh,Myeloid diff,GFP autofluor
COc1cc(C(C)=NNC(=O)c2ccncc2)ccc1O,0,0,0,0,0,0,-,-
CCCOC(=S)NC(=O)c1sc2ccccc2c1Cl,0,0,0,0,0,0,-,-
CC(C)NC(=O)c1cc(C2CCCCN2C(=O)c2cc(C(C)(C)C)nn2C)on1 (centres undefined),0,0,0,-,0,-,-,-
COc1ccc(NC(=O)C[C@H]2C(=O)N(c3ccc(Br)cc3)C[C@@H]2CSC)cc1,0,0,0,-,0,-,0,0
Cc1[nH][nH]c(=O)c1N=Nc1ccccc1Cl,0,0,0,0,0,0,-,-
CC(C)NC(=O)NC(=O)COC(=O)Cc1c(F)cccc1Cl,0,0,0,0,0,0,-,-
CCn1c(C)[n+](CCOCC[n+]2c(C)n(CC)c3cc(Cl)c(Cl)cc32)c2cc(Cl)c(Cl)cc21,0,0,0,0,0,0,-,-
COc1ccc(NC(=S)NC(NC(=O)C(C)C)C(Cl)(Cl)Cl)c([N+](=O)[O-])c1 (centres undefined),0,+,0,0,0,0,0,0
CCOc1ccc(NC(=O)COC(=O)C2C3CC4OC(=O)C2C4C3)cc1 (centres undefined),0,0,0,0,0,0,-,-
COc1ccc(CNC(=O)C[C@@H]2CC[C@@H](NS(=O)(=O)c3cccc(OC)c3)[C@@H](CO)O2)cc1,0,0,0,-,-,-,-,-
COc1ccccc1N1C(=O)c2cccc3c(Cl)ccc(c23)C1=O,0,0,0,0,0,0,0,0
CCOC(=O)c1c(C)[nH]c(C(=O)OCC(=O)NCCc2ccc(OCC)c(OCC)c2)c1C,0,+,0,0,0,0,0,0
CCCCc1c(-c2cccc(OC)c2)ncn1CCc1ccccc1OC,0,+,0,-,0,-,0,0
CC1=CN2C(=N)/C(=C/c3ccc(Sc4ccc(Cl)cc4)o3)C(=O)N=C2S1,0,0,0,0,0,0,-,-
C=C1CCN(c2ccc(C(=O)NCc3ccc(OC)cc3)cc2[N+](=O)[O-])CC1,0,0,0,0,0,0,-,-
CN(C)CCN(C(=O)c1ccccc1Cl)c1nc2c(Cl)cccc2s1,0,+,0,0,0,0,0,0
Cc1cc(C)c(NN=c2c(=O)c3ccccc3c2=O)c(C)c1,0,+,0,0,0,0,0,0
CCOc1ccccc1NS(=O)(=O)c1cn(C)c(=O)n(C)c1=O,-,-,-,0,-,-,-,-
CCOC(=O)CSc1nc2cc(C(F)(F)F)cnc2n1C,0,0,0,0,0,0,-,-
Cn1c(=O)c2c(SCC(=O)c3ccccc3)nc(C3CC3)nc2n(C)c1=O,0,0,0,0,0,0,0,0
CCNC(=O)COC(=O)/C=C/c1cccc(F)c1,0,0,0,0,0,0,-,-
O=C(COC(=O)/C=C/c1cccc([N+](=O)[O-])c1)NCC1CCCO1 (centres undefined),0,0,0,0,0,0,-,-
COc1ccc(-n2c(SC(C)C(=O)Nc3ncc(Cl)cc3Cl)nc3ccccc32)cc1 (centres undefined),0,+,0,0,0,0,0,0
Cc1ccccc1C(=O)Nc1nnc(S(=O)(=O)N2CCCCCC2)s1,0,0,0,0,0,0,0,0
O=S(=O)(c1ccccc1)c1nc(-c2ccco2)oc1NCc1cccnc1,0,+,0,0,0,0,0,0
SMILES,Exocytosis inh,Myeloid diff MLP,CendR NRP1 mod,ATG4B inh,ABCB6 inh MLPCN,Arrestin-AP2 inh,Myeloid diff,GFP autofluor
COc1cc(C2SCC(=O)N2CCCN(C)C)cc(OC)c1OC (centres undefined),0,0,0,0,0,0,-,-
Cc1cccc(C)c1NC(=O)CN(C)C(=O)c1ccc(NS(=O)(=O)c2ccc3[nH]c(=O)[nH]c3c2)cc1,0,0,0,0,0,0,-,-
COc1ccccc1-c1cc(C(=O)NC2CCN(C)CC2)c2ccc(Cl)c(C)c2n1,0,+,0,0,0,0,0,0
O=C(O)CC(CC(=O)Nc1ccc(F)c(Cl)c1)c1ccc(Cl)cc1Cl (centres undefined),0,0,0,0,0,0,-,-
O=C(O)C1CCCN1c1ncccc1[N+](=O)[O-] (centres undefined),0,0,0,0,0,0,-,-
Oc1ccc(-c2cnc3c(Nc4cccc(OC(F)(F)C(F)F)c4)nccn23)cc1,0,+,0,-,0,-,0,0
COc1ccc(CNC(=O)Nc2cccc3ccccc23)cc1,0,0,0,0,0,0,-,-
c1ccc(COCCCn2cc(-c3ccccc3)nn2)cc1,0,+,0,0,0,0,0,0
O=C(CCN1C(=O)C2C3C=CC(C4CC34)C2C1=O)Nc1ccc(Cl)cc1O (centres undefined),0,+,0,0,0,0,0,0
CC(=O)Nc1ccc(NC(=O)C(Cc2ccccc2)NC(=O)C2CCCCC2)cc1 (centres undefined),0,0,0,0,0,0,-,-
Cc1ccc(S(=O)(=O)N(C)CC(=O)OCC(=O)NC(=O)Nc2ccc3c(c2)OCCO3)cc1,0,0,0,0,0,0,-,-
O=C(Nc1ccccc1Cl)c1ccc2c(=O)n3c(nc2c1)CCC3,0,0,0,0,0,0,-,-
Cc1ccc(C(=O)NNC2=Nc3cccc4cccc2c34)cc1,0,0,0,0,0,0,-,-
CSc1ccccc1C(=O)NC1CCCC1,0,0,0,0,0,0,0,0
Cc1ccc(NS(=O)(=O)c2ccc3c(c2)C(=O)c2ccccc2C3=O)c(C)c1,0,0,0,0,0,0,-,-
COc1ccc(Cl)cc1NC(=S)N(Cc1ccccc1C)CC1CCC(C(=O)O)CC1 (centres undefined),0,0,0,0,0,0,0,0
COc1cc(C(=O)OCC(=O)NC2CCCCC2)cc2c1OCCO2,0,+,0,0,0,0,0,0
Cc1onc(-c2ccccc2)c1C(=O)Oc1cccnc1,0,0,0,0,0,0,-,-
CN(C)C(CNC(=O)CNC(=O)Cc1cccc2ccccc12)c1ccccc1 (centres undefined),0,0,0,0,0,0,-,-
COc1cccc(-c2c(C(=O)N/N=C(\C)c3cccnc3)nnn2-c2nonc2N)c1,0,0,0,0,0,0,-,-
C/C(=N\NC(=O)CC(C)C)c1ccc(N2CCCCC2)cc1,0,0,0,0,0,0,-,-
